# The list is not random: actives were taken first. Their share in the collection is about 1.8%.
# NR2E3 ag-1 – agonists of human nuclear receptor NR2E3 | Q9Y5X4 | GST-NR2E3/biotin-RetCOR TR-FRET, 1536-well | inhibition of corepressor binding, % at 4.78 µM | 0.12% of 320,000 active;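 active = percent inhibition above the cutoff of mean plus 3 SD of all tested compounds, set per screening campaign, cut at about 20% in these data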;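 note: 0% = DMSO wells and 100% = biotin wells as full block of FRET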
# Target sequence (Q9Y5X4 whole entry, looked up): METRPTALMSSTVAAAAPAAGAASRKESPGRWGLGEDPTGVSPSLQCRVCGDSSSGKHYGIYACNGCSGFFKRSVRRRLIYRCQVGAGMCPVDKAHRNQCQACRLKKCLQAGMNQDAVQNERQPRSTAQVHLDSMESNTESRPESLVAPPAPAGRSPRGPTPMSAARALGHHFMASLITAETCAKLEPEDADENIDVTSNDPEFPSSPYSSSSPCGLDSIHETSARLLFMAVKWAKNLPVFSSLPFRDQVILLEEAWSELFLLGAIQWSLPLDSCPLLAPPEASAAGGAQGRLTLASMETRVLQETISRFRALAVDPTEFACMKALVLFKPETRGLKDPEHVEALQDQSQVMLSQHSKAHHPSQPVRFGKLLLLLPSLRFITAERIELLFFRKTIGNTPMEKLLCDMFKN
#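 System: GST-tagged NR2E3 plus biotinylated RetCOR corepressor; Amount: 1.35 nM GST-tagged NR2E3 final; Dosing: single nominal compound dose of 4.8 µM; Schedule: 5 h incubation at 4 °C; Technique: TR-FRET with europium anti-GST and streptavidin-D2, 340 nm excitation; Controls: biotin wells as high control, 0.6% DMSO wells as low control.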
# Gli-Sufu block – Gli-Sufu pathway antagonism; Sufu-KO-LIGHT fibroblasts, Gli luciferase reporter luminescence; inhibition, % at 5 µM; 0.74% of 340,000 active; AID 588413;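 active = inhibition above about 55%, limit read from the data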;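 note: 0% = DMSO-treated cells and 100% = wells with medium but no cells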
# NR2E3 ag-2 – agonists of human NR2E3 nuclear receptor. Q9Y5X4. CHO-S Gal4-NCOR/VP16-NR2E3 two-hybrid, luciferase. inhibition of corepressor binding, % at 3.98 µM. 0.35% of 360,000 active. AID 602229;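 active = inhibition above the mean of all tested compounds plus 3 SD, cut at about 70% in these data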;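 note: 0% = DMSO with NR2E3 transfected cells and 100% = cells lacking NR2E3 construct; higher means lower luciferase signal from less NR2E3 corepressor binding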
# 697 NFkB inh – lowers PMA/ionomycin-induced NF-kB signal in 697 B cells; 697 B-cell NF-kB luciferase reporter, 16 h; inhibition, % at 4 µM; 0.33% of 330,000 active; AID 435022; in the data active = inhibition above about 35%
# Jurkat NFkB inh – inhibitors of the PMA/ionomycin-induced NF-kB reporter in Jurkat cells; PMA/ionomycin-induced NF-kB luciferase reporter, luminescence; inhibition, % at 4 µM; 0.53% of 330,000 active; AID 435003; in the data active = inhibition above about 50%
# GalR3 antagonist – human GalR3 antagonism. HEK293 GalR3-CNG cAMP membrane potential fluorescence; galR3 body fused to GalR1 C-terminus. inhibition, % at 3 µM. 0.44% of 360,000 active;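 active = inhibition above the screen-wide average plus 3 SD, cut at about 13% in these data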;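 note: forskolin and galanin both at EC90 stimulate the cells; cAMP rise reported by CNG channel membrane potential dye signal; 0% = forskolin plus galanin with DMSO and 100% = forskolin alone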
# Gli-Sufu confirm – confirmation of Gli-SUFU pathway antagonists | 40% of 2,500 active | AID 602428 | Sufu-KO-LIGHT cells, Gli luciferase reporter, luminescence | shares compounds with Gli-Sufu block | inhibition, % at 5 µM;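 active = mean inhibition at 5 µM reaching about 45%, limit read from the data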;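 note: plate controls were DMSO-treated cells for no effect and wells lacking cells for full effect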
# Gli cytotox – cytotoxicity counter-screen for Gli-SUFU antagonists; shares compounds with Gli-Sufu block; Sufu-KO-LIGHT cells cytotoxicity, ATP luminescence; cytotoxicity, % at 5 µM; 32% of 2,500 active; AID 651994;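 active = mean cytotoxicity at 5 µM above about 25%, limit read from the data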;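 note: cells exposed to compound overnight for roughly 16 to 18 hours; plate controls were DMSO wells with cells for no effect and medium without cells for full effect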
# Wnt3a counter – inhibits Wnt3a reporter, counter-screen for Gli-SUFU antagonists; shares compounds with Gli-Sufu block; Wnt-LIGHT cells, Wnt3a-driven luciferase reporter, luminescence; inhibition, % at 6.25 µM; 20% of 2,500 active;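 active = mean inhibition above about 25%, limit read from the data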
# * hit, by the source's call; . = no result given.
SMILES,NR2E3 ag-1,Gli-Sufu block,NR2E3 ag-2,697 NFkB inh,Jurkat NFkB inh,GalR3 antagonist,Gli-Sufu confirm,Gli cytotox,Wnt3a counter
O=C(c1ccccc1[N+](=O)[O-])N1CCCC(C(=O)N2CCCCCC2)C1 (stereo not drawn),2,1,1,12,10,-7,.,.,.
Oc1ccccc1N1CCN(C(=S)Nc2ccc(SC(F)F)cc2)CC1,-2,76*,20,-11,4,-12,23,20,-9
Cc1cc(NC(=O)C2=C(O)c3ccccc3S(=O)(=O)N2C)no1,-1,62*,16,11,0,.,3,28*,-9
COc1ccc(N2C(=O)c3ccc(C(=O)OC(C)C)cc3C2=O)cc1,-2,91*,-4,11,1,-3,21,20,22
COc1cc(OC)c(CN2CCC(Cc3ccccc3)CC2)cc1Br,1,53,-7,-10,0,-14,23,21,-36
O=C(c1ccc([N+](=O)[O-])cc1)N(Cc1ccc(Cl)cc1)N1C(=O)CCCC1=O,-3,78*,-10,11,1,-7,90*,71*,10
Cc1csc2c(NC3CCN(Cc4ccccc4)CC3)ncnc12,0,8,6,-31,22,-3,.,.,.
COc1cc(C(=O)NNC(=S)NC(=O)c2ccc(F)cc2)cc(OC)c1OC,-2,57*,0,25,10,-4,14,18,-19
C=CCN=C1NC(c2cccc(Cl)c2)C(C(=O)OC)=C(C)N1Cc1ccc(C(F)(F)F)cc1 (stereo not drawn),.,.,.,.,.,-6,.,.,.
O=C(N[C@H](C(=O)N1CCC[C@H]1C(=O)NCCc1ccccc1Cl)c1ccccc1)C1CC1,.,.,.,.,.,-7,.,.,.
CCOc1ccc(N(C)C(=O)CCc2nnc3ccc(N4CCCCC4)nn23)cc1,-1,59*,-3,-21,-2,-10,25,9,-14
CC(=O)N1C[C@@H](CO)[C@@H]2C[C@H]1c1ccccc1N2C,.,.,.,.,.,-5,.,.,.
CCCCCN(C(=O)CCC(=O)OCC(=O)Nc1cccc(CC)c1)c1c(N)n(CCCC)c(=O)[nH]c1=O,1,-3,-9,11,4,-5,.,.,.
Cc1cc(C(=O)NNC(=O)Nc2ccc(Cl)cc2)no1,3,4,-2,11,5,4,.,.,.
O=C(COC(=O)CSc1ccc(F)cc1)NC1CC1,.,.,-16,.,.,-8,.,.,.
CCOc1cc(/C=N/NC(=O)c2cccnc2)ccc1O,2,2,-15,18,10,0,.,.,.
Cc1ccc(O)c(NC(=O)C2=CC(c3cccs3)=NS(=O)(=O)N2C)c1,-1,94*,-36,-16,8,.,16,-4,3
CC1=NCCN1S(=O)(=O)c1cc(Cl)ccc1Cl,-1,56*,12,2,1,4,23,17,-3
N#Cc1ccccc1NC(=O)CSc1cn[nH]n1,3,11,4,20,-2,-7,.,.,.
C[C@H](c1ccccc1)N1C[C@H](COCc2ccccc2)Oc2cc(N3CC[C@H](N(C)C)C3)ccc2S1(=O)=O,.,.,-2,.,.,-7,.,.,.
N#Cc1ccccc1CN1C(=O)S/C(=C/c2cccn2-c2ccc(C(=O)O)cc2)C1=O,2,0,22,20,7,0,.,.,.
O=C(C[C@H]1C/C=C\C[C@H](NC(=O)OCC2c3ccccc3-c3ccccc32)C(=O)OC[C@@H]2CCCN2C1=O)N[C@H](CO)Cc1ccccc1,.,50,-5,-9,1,.,46*,11,-7
CC(C)C(=O)Nc1ncc(Cc2ccccc2Cl)s1,2,4,-52,-14,-8,1,.,.,.
COc1ccccc1-n1c(Cc2cccc3ccccc23)nnc1SCC(=O)O,.,.,.,.,.,-4,.,.,.
CC(C)(C)OC(=O)N1CCc2onc(-c3ccc(Br)cc3)c2C1=O,.,.,-19,.,.,-6,.,.,.
SMILES,NR2E3 ag-1,Gli-Sufu block,NR2E3 ag-2,697 NFkB inh,Jurkat NFkB inh,GalR3 antagonist,Gli-Sufu confirm,Gli cytotox,Wnt3a counter
COC(=O)[C@]12CCCCC=C1N(CCc1ccc(OC)c(OC)c1)C(=O)[C@H](CC(=O)NCc1cccc3ccccc13)C2,.,.,.,.,.,-7,.,.,.
CC1CCN(Cc2c(C(=O)N/N=C/c3ccccc3O)nnn2-c2nonc2N)CC1,-4,52,-20,-13,36,-13,62*,23,27*
O=C(C[C@@H]1C/C=C\C[C@@H](NC(=O)OCC2c3ccccc3-c3ccccc32)C(=O)OC[C@@H](Cc2ccccc2)NC1=O)NCCO,.,54,-7,-6,-6,-1,62*,28*,-69
COc1ccccc1OC(C)C(=O)Nc1ccccc1C(=O)NCc1cccnc1 (stereo not drawn),-1,56*,8,5,-4,-8,20,11,-29
Cc1coc(C)c1C(=O)Nc1ccc2ccccc2c1,.,-47,-115,-45,-52,-4,.,.,.
COCCN1Cc2cc(C(=O)OC)c3c(c2C1=O)c1cc(OC)ccc1n3S(=O)(=O)c1ccc(C)cc1,.,.,.,.,.,-7,.,.,.
COC(=O)c1nnn(CC(=O)Nc2cccc(Cl)c2C)c1C(=O)OC,-2,99*,-24,-7,-6,1,18,-2,2
COC(=O)C1=C(C)N(C)C(=NCc2ccccc2)NC1c1ccccc1 (stereo not drawn),.,.,.,.,.,-5,.,.,.
COc1ccc(CCCC(=O)O)c(C)c1,5,95*,11,5,-5,-2,20,-11,17
C=CCn1c(O)c(N=NC(=S)Nc2ccc(OC)cc2)c2ccccc21,3,7,38,.,.,-4,.,.,.
CCc1ccc(-c2cc(C)no2)cc1S(=O)(=O)NCCCN1CCN(c2ccccc2)CC1,0,50,40,-39,29,-3,18,29*,-55
C=COCCCNc1ncnc2sc(-c3ccccc3)cc12,2,61*,-15,-13,23,-12,48*,39*,2
CCN1C(=O)CSC1=Nc1cccc(C(=O)O)c1,3,28,5,4,-11,-9,.,.,.

# Screening data deposited in PubChem by several laboratories.
